Converted amounts (≈) assume the structure as drawn. The source made the active and inactive calls. The calls are words filed in the database; no cut-off is given here.
Tests used:
DNA topoisomerase 1 = target: T1, DNA topoisomerase 1 (Homo sapiens, UniProt P11387); test: Inhibition of human DNA topoisomerase 1 using plasmid pBAD-GFPuv as substrate after 30 mins by agarose gel electrophoresis
T1 sequence (P11387 whole entry): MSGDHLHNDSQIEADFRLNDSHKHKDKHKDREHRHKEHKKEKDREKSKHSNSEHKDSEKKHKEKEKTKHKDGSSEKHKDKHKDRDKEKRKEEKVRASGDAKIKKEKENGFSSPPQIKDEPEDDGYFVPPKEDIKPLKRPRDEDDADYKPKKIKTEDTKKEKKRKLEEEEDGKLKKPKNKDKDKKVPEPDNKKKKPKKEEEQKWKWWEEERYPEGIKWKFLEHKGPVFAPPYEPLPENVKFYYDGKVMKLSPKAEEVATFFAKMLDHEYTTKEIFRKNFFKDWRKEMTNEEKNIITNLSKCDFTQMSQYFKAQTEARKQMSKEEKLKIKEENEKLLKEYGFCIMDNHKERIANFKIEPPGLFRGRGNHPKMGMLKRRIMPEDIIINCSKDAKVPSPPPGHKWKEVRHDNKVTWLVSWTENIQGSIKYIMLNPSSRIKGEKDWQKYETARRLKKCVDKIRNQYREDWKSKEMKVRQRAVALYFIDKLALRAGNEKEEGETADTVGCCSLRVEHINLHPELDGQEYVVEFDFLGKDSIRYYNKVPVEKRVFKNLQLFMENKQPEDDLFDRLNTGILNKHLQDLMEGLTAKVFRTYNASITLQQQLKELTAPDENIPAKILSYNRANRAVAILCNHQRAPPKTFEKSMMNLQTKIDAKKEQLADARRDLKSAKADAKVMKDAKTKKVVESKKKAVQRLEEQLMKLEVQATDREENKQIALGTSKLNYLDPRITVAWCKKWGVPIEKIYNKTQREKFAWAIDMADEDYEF

Pseudomonas aeruginosa = test: Antibacterial activity against Pseudomonas aeruginosa ATCC 27853 after 24 hrs by microbroth dilution method; format: functional; conditions: ATCC 27853, 24 h
In short: (§1)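 Microbroth dilution per CLSI guidelines. Organisms grown in Mueller−Hinton broth at 37 °C with shaking to log phase, pelleted, resuspended in 0.85% saline to OD625 0.1. Final inoculum 5 × 10^5 CFU/mL; triplicate; 24 h at 37 °C. OD625 read; MIC = lowest concentration completely inhibiting growth versus untreated controls.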

Klebsiella pneumoniae = test: Antibacterial activity against Klebsiella pneumoniae NR15410 after 24 hrs by microbroth dilution method; format: functional; conditions: NR15410, 24 h; in short: as §1
[1] = tested on: Staphylococcus epidermidis; test: Antibacterial activity against Staphylococcus epidermidis ATCC 12384 after 24 hrs by microbroth dilution method; format: functional; conditions: ATCC 12384, 24 h; in short: as §1
Staphylococcus aureus [2] = test: Antibacterial activity against Staphylococcus aureus ATCC 29213 after 24 hrs by microbroth dilution method; format: functional; conditions: ATCC 29213, 24 h; in short: as §1
[3] = Binding affinity to dA60.dT60 B-DNA duplex (unknown origin) assessed as change in melting temperature at 10 uM by UV-vis spectrophotometric analysis
In short: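 UV melting of dA60·dT60 at 1 μM/duplex with compound at 10 μM. Buffer 10 mM sodium cacodylate, 0.1 mM EDTA, 100 mM NaCl, pH 7.0; duplex pre-annealed from 95 °C. Compound stocks in DMSO diluted into buffer. Heating at 0.2 °C/min, monitored at 260 nm, points every 1.0 °C; Tm taken from derivatives.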

Shigella flexneri = test: Antibacterial activity against Shigella flexneri 2457NR517 after 24 hrs by microbroth dilution method; format: functional; conditions: 2457NR517, 24 h
In short: (§2)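 Mueller-Hinton broth cultures grown at 37 °C with shaking to log phase, pelleted, resuspended in 0.85% saline to OD625 0.1. Broth microdilution per CLSI guidelines, final inoculum 5 × 10^5 CFU/mL, in triplicate, 24 h at 37 °C. Growth read as OD625. MIC is the lowest concentration giving complete growth inhibition versus untreated controls.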

Citrobacter freundii = test: Antibacterial activity against Citrobacter freundii 4747CFAA after 24 hrs by microbroth dilution method; format: functional; in short: as §1
DU-145 = test: Cytotoxicity against human DU145 cells after 48 hrs by SRB assay; format: cell-based; conditions: for Activity: human, du-145, 48 h
In short: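 Cells cultured per ATCC protocols, seeded and grown 24 h (37 °C, 5% CO2), then treated in triplicate at final 20, 10, 5, 2.5, 1.25, 0.625 and 0.0625 μM for 48 h. Fixed with cold TCA (16% final, 4 °C, 1 h), stained with SRB in 1% acetic acid, dye solubilized in 10 mM Tris base, A560 read. IC50 derived; study in duplicate.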

Escherichia coli [4] = test: Inhibition of Escherichia coli RNA topoisomerase-1 using circular RNA as substrate 10 uM after 1.5 hrs by SDS-PAGE analysis
In short: (§3)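 10 nM E. coli topoisomerase I premixed with reaction buffer and inhibitor diluted in DMSO, then circular RNA substrate added; 1.5 h incubation. Stopped with proteinase K/SDS/EDTA buffer. Trefoil RNA knot product separated from circular substrate on 15% TBE−urea gels and detected by phosphorimaging. DMSO-only control included.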

Enterococcus faecium = test: Antibacterial activity against Enterococcus faecium BM4105RF after 24 hrs by microbroth dilution method; format: functional; in short: as §2
Staphylococcus aureus [5] = test: Antibacterial activity against methicillin-resistant Staphylococcus aureus 33591 after 24 hrs by microbroth dilution method; format: functional; conditions: Staphylococcus aureus, 33591, 24 h; in short: as §2
[6] = Binding affinity to dA60.dT60 B-DNA duplex (unknown origin) assessed as induction of biphasic transition at <5 uM by UV-vis spectrophotometric analysis
Enterobacter cloacae = test: Antibacterial activity against Enterobacter cloacae ATCC 13047 after 24 hrs by microbroth dilution method; format: functional; conditions: ATCC 13047, 24 h; in short: as §1
Escherichia coli [7] = test: Antibacterial activity against Escherichia coli ATCC 25922 after 24 hrs by microbroth dilution method; format: functional; conditions: ATCC 25922, 24 h; in short: as §1
Staphylococcus aureus [8] = test: Antibacterial activity against Staphylococcus aureus ATCC 33591 after 24 hrs by microbroth dilution method; format: functional; conditions: ATCC 33591, 24 h; in short: as §1
Escherichia coli [9] = test: Antibacterial activity against Escherichia coli K-12 after 24 hrs by microbroth dilution method; format: functional; conditions: K-12, 24 h; in short: as §1
Acinetobacter baumannii = test: Antibacterial activity against Acinetobacter baumannii ATCC 19606 after 24 hrs by microbroth dilution method; format: functional; conditions: ATCC 19606 = CIP 70.34 = JCM 6841, 24 h; in short: as §1
Enterococcus faecalis = test: Antibacterial activity against Enterococcus faecalis ATCC 29212 after 24 hrs by microbroth dilution method; format: functional; conditions: ATCC 29212, 24 h; in short: as §1
Staphylococcus aureus [10] = test: Antibacterial activity against methicillin-resistant Staphylococcus aureus A960649 after 24 hrs by microbroth dilution method; format: functional; conditions: A960649, 24 h; in short: as §2
[11] = Inhibition of Escherichia coli DNA topoisomerase 1 using plasmid pBAD-GFPuv as substrate after 15 mins by agarose gel electrophoresis
In short: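 E. coli topoisomerase I at 6 nM relaxing 150 ng supercoiled pBAD-GFPuv. 15 min at 37 °C, phenol-stopped, 1% agarose gel, ethidium stain. IC50 is the concentration leaving 50% DNA supercoiled; three independent determinations.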

Escherichia coli [12] = test: Inhibition of Escherichia coli DNA gyrase using relaxed plasmid pBAD-GFPuv as substrate after 30 mins by agarose gel electrophoresis
Escherichia coli [13] = test: Inhibition of Escherichia coli RNA topoisomerase 1 using circular RNA as substrate up to 50 uM after 1.5 hrs by SDS-PAGE analysis; in short: as §3
Escherichia coli [14] = test: Inhibition of Escherichia coli RNA topoisomerase 1 using circular RNA as substrate up to 80 uM after 1.5 hrs by SDS-PAGE analysis
In short: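 E. coli topoisomerase I (10 nM) premixed in reaction buffer with inhibitor diluted in DMSO, then circular RNA substrate added; 1.5 h. DMSO-only control included. Final inhibitor 2.5 to 80 μM. Stopped with proteinase K/SDS/EDTA. Trefoil RNA knot product resolved from substrate on 15% TBE-urea gels and detected by autoradiography.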

With C#CCOCCCCCCCCOc1ccc(-c2nc3ccc(-c4nc5ccc(N6CCN(C)CC6)cc5[nH]4)cc3[nH]2)cc1 the IC50 (DNA topoisomerase 1) was greater than 50 µM, the MIC (Pseudomonas aeruginosa) was 16 to 32 µg/mL (≈ 27.1 to 54.2 µM) and the MIC (Klebsiella pneumoniae) was greater than 32 µg/mL. For the same compound, the MIC [1] was greater than 32 µg/mL, the MIC (Staphylococcus aureus [2]) was greater than 32 µg/mL and the ΔTm [3] was 13.1 °C. For the same compound, the MIC (Shigella flexneri) was greater than 38 µg/mL, the MIC (Citrobacter freundii) was greater than 32 µg/mL and the Activity (DU-145) was “Toxic”. For the same compound, the inhibition (Escherichia coli [4]) was “Active”, the MIC (Enterococcus faecium) was greater than 32 µg/mL and the MIC (Staphylococcus aureus [5]) was greater than 32 µg/mL. The Activity [6] was “Active”, the MIC (Enterobacter cloacae) was greater than 32 µg/mL and the MIC (Escherichia coli [7]) was 16 to 32 µg/mL (≈ 27.1 to 54.2 µM). It also gave an MIC (Staphylococcus aureus [8]) of 16 to 32 µg/mL (≈ 27.1 to 54.2 µM), an MIC (Escherichia coli [9]) of 2 to 4 µg/mL (≈ 3.39 to 6.77 µM) and an MIC (Acinetobacter baumannii) greater than 32 µg/mL. For the same compound, the MIC (Enterococcus faecalis) was 16 to 32 µg/mL (≈ 27.1 to 54.2 µM), the MIC (Staphylococcus aureus [10]) was greater than 32 µg/mL and the IC50 [11] was 2.8 µM.
Work on C#CCCCCCCCCCOc1ccc(-c2nc3ccc(-c4nc5ccc(N6CCN(C)CC6)cc5[nH]4)cc3[nH]2)cc1 yielded an MIC (Pseudomonas aeruginosa) of 16 µg/mL (≈ 27.8 µM), an MIC (Klebsiella pneumoniae) greater than 32 µg/mL and an MIC [1] greater than 32 µg/mL. For the same compound, the MIC (Shigella flexneri) was greater than 32 µg/mL, the MIC (Citrobacter freundii) was greater than 32 µg/mL and the IC50 (DU-145; Homo sapiens, DU-145, 48 h) was greater than 10 µM. The inhibition (Escherichia coli [12]) was “inactive”, the inhibition (Escherichia coli [4]) was “Active” and the MIC (Enterococcus faecium) was greater than 32 µg/mL. It also gave an MIC (Staphylococcus aureus [5]) greater than 32 µg/mL, an MIC (Enterobacter cloacae) greater than 32 µg/mL and an MIC (Escherichia coli [7]) of 16 µg/mL (≈ 27.8 µM). For the same compound, the MIC (Acinetobacter baumannii) was greater than 32 µg/mL and the MIC (Staphylococcus aureus [10]) was greater than 32 µg/mL.
C#CCOCCCCCCOc1ccc(-c2nc3ccc(-c4nc5ccc(N6CCN(C)CC6)cc5[nH]4)cc3[nH]2)cc1 showed an IC50 (DNA topoisomerase 1) greater than 50 µM, an MIC (Pseudomonas aeruginosa) of 16 to 32 µg/mL (≈ 28.4 to 56.9 µM) and an MIC (Klebsiella pneumoniae) greater than 32 µg/mL. For the same compound, the MIC [1] was greater than 32 µg/mL, the MIC (Staphylococcus aureus [2]) was 16 to 32 µg/mL (≈ 28.4 to 56.9 µM) and the ΔTm [3] was 18.3 °C. The MIC (Shigella flexneri) was greater than 32 µg/mL, the MIC (Citrobacter freundii) was greater than 32 µg/mL and the Activity (DU-145) was “Toxic”. The MIC (Enterococcus faecium) was greater than 32 µg/mL, the MIC (Staphylococcus aureus [5]) was greater than 32 µg/mL and the Activity [6] was “Active”. For the same compound, the MIC (Enterobacter cloacae) was greater than 32 µg/mL, the MIC (Escherichia coli [7]) was 16 to 32 µg/mL (≈ 28.4 to 56.9 µM) and the MIC (Staphylococcus aureus [8]) was 16 to 32 µg/mL (≈ 28.4 to 56.9 µM). It also gave an MIC (Escherichia coli [9]) of 8 µg/mL (≈ 14.2 µM), an MIC (Acinetobacter baumannii) greater than 32 µg/mL and an MIC (Enterococcus faecalis) of 16 to 32 µg/mL (≈ 28.4 to 56.9 µM). The MIC (Staphylococcus aureus [10]) was greater than 32 µg/mL, the IC50 [11] was 3.2 µM and the inhibition (Escherichia coli [13]) was “inactive”.
Compound C#CCOc1ccc(-c2nc3ccc(-c4nc5ccc(N6CCN(C)CC6)cc5[nH]4)cc3[nH]2)cc1 has an MIC (Pseudomonas aeruginosa) of 16 µg/mL (≈ 34.6 µM), an MIC (Klebsiella pneumoniae) greater than 32 µg/mL and an MIC [1] of 1 to 2 µg/mL (≈ 2.16 to 4.32 µM). The MIC (Shigella flexneri) was 1 to 2 µg/mL (≈ 2.16 to 4.32 µM), the MIC (Citrobacter freundii) was 4 µg/mL (≈ 8.65 µM) and the Activity (DU-145) was “Toxic”. The inhibition (Escherichia coli [12]) was “inactive”, the MIC (Enterococcus faecium) was 1 to 2 µg/mL (≈ 2.16 to 4.32 µM) and the MIC (Enterobacter cloacae) was 32 µg/mL (≈ 69.2 µM). It also gave an MIC (Escherichia coli [7]) of 8 µg/mL (≈ 17.3 µM), an MIC (Acinetobacter baumannii) greater than 32 µg/mL and an MIC (Staphylococcus aureus [10]) of 1 to 2 µg/mL (≈ 2.16 to 4.32 µM). The inhibition (Escherichia coli [13]) was “inactive”.
With CCOc1ccc2nc3cc(N)ccc3c(N)c2c1 the inhibition (Escherichia coli [14]) was “inactive”.
